The text below walks through data of ChEMBL document CHEMBL1131611, “N-(Iodopropenyl)-octahydrobenzo[f]- and -[g]quinolines: synthesis and adrenergic and dopaminergic activity studies” (J Med Chem, 1998).

Assay type in all cases: cell membranes, Membrane; call rule not given here
For experiment [1], the target named is T1, D(2) dopamine receptor (Rattus norvegicus, UniProt P61169). The experiment is described as follows: Displacement of [3H]spiroperidol from Dopamine receptor D2 of rat striatal membranes. Put shortly:
(§1)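 Competition radioligand binding in rat striatal membranes: D2 sites labelled with [3H]spiroperidol and D1 sites with [3H]SCH-23390. Inhibition of specific binding was measured. Three experiments, each in duplicate. Compounds were tested up to 5 μM, and those without binding at that level were scored not active.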

Experiment [2] addresses T2, Adrenergic receptor alpha-2 (Rattus norvegicus, UniProt P22086+P19328+P22909).
T2 sequence (P22086 whole entry): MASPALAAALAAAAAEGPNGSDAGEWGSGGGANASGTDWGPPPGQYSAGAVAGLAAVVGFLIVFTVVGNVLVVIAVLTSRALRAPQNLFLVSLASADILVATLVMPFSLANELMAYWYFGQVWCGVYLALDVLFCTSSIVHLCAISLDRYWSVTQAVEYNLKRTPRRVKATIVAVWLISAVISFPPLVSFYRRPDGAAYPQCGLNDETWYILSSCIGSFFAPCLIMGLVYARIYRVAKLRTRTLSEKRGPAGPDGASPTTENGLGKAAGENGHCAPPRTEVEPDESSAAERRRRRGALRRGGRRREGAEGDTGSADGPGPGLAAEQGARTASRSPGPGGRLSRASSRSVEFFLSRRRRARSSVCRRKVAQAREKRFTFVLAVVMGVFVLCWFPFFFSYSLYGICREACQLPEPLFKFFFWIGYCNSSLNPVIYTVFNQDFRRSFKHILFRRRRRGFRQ
T2 sequence (P19328 whole entry): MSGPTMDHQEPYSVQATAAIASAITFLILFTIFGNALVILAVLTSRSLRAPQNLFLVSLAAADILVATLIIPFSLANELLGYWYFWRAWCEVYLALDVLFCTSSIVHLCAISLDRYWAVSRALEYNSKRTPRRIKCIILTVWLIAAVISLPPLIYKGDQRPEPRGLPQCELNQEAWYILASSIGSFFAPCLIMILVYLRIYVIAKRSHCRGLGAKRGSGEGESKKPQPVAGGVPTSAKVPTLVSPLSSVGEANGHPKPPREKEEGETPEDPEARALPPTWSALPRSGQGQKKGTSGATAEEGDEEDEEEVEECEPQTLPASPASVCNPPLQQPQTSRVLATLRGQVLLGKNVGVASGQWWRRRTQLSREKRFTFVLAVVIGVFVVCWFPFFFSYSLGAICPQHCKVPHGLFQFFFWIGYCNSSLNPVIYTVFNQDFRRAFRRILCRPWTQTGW
T2 sequence (P22909 whole entry): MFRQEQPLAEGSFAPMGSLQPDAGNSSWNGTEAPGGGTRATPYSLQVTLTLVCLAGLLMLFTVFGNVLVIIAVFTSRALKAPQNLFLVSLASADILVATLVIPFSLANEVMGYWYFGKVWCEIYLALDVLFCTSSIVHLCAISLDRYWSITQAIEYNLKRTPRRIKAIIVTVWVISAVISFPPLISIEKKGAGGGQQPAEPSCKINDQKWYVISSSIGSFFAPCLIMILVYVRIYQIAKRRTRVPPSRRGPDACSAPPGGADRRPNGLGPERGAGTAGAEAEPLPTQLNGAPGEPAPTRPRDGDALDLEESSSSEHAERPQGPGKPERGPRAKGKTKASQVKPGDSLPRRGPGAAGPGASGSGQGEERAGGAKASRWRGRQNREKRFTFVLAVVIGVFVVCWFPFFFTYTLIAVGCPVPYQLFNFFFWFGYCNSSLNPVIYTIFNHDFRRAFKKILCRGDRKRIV
The experiment is described as follows: Displacement of [3H]rauwolscine from Alpha-2 adrenergic receptor of rat cortical membranes.

The target of experiment [3] is T3, D(1A) dopamine receptor (Rattus norvegicus, UniProt P18901). The experiment is described as follows: Inhibition of specific binding of [3H]-SCH- 23390 to Dopamine receptor D1 in rat striatal membranes; NA= Not active up to a concentration of 5 uM. Put shortly:
as §1

Experiment [4] addresses T4, Adrenergic receptor alpha-1 (Rattus norvegicus, UniProt P15823+P23944+P43140).
T4 sequence (P15823 whole entry): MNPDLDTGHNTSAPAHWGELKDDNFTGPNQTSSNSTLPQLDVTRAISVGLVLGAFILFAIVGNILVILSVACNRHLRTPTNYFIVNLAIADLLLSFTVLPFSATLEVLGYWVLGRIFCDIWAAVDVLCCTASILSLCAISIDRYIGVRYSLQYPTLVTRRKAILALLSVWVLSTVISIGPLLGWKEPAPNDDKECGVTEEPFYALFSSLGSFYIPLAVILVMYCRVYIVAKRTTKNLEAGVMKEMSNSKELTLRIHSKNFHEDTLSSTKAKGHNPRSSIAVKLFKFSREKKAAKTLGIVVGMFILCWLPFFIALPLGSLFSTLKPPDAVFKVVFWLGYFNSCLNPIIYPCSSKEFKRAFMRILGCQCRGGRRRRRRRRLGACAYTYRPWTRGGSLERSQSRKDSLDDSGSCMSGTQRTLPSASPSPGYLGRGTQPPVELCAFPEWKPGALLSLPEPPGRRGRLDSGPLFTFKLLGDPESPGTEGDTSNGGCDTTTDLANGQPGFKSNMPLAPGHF
T4 sequence (P23944 whole entry): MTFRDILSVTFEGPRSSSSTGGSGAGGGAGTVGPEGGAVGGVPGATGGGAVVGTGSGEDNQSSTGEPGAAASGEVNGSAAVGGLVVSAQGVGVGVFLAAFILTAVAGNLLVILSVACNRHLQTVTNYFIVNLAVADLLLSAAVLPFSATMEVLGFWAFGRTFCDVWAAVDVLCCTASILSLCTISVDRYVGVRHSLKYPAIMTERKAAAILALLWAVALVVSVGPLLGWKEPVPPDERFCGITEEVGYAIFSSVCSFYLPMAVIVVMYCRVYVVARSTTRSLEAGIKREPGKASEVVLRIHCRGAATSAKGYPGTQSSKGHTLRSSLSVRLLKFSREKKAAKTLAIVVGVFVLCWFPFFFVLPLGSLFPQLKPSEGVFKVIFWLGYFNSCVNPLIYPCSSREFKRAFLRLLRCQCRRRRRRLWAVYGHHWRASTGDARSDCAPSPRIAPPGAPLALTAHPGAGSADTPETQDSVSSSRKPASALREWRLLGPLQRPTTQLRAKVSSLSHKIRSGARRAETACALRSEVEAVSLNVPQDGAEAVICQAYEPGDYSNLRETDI
T4 sequence (P43140 whole entry): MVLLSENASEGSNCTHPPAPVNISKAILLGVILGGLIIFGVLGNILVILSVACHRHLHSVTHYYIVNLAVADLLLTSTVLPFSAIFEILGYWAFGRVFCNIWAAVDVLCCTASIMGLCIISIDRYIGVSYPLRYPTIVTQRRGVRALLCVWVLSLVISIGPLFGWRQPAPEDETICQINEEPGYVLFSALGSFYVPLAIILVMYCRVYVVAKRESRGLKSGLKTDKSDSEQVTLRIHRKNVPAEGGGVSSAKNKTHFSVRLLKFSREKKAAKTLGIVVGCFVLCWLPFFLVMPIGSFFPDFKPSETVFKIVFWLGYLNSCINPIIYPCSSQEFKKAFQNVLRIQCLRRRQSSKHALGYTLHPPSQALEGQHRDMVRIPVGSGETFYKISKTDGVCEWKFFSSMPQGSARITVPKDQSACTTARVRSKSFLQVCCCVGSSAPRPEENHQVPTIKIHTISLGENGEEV
The experiment is described as follows: Displacement of [3H]prazosin from Alpha-1 adrenergic receptor of rat cortical membranes.

Experiment [5] has as its target T3, D(1A) dopamine receptor. The experiment is described as follows: Displacement of [3H]-SCH- 23390 from Dopamine receptor D1 of rat striatal membranes. Put shortly: as §1
For experiment [6], the target named is T1, D(2) dopamine receptor. The experiment is described as follows: Inhibition of specific binding of [3H]spiroperidol to Dopamine receptor D2 in rat striatal membranes. Put shortly: as §1
For experiment [7], the target named is T2, Adrenergic receptor alpha-2. The experiment is described as follows: Inhibition of specific binding of [3H]rauwolscine to Alpha-2 adrenergic receptor in rat cortical membranes.
In experiment [8] the target is T3, D(1A) dopamine receptor. The experiment is described as follows: Inhibition of specific binding of [3H]-SCH- 23390 to Dopamine receptor D1 in rat striatal membranes; Not active up to a concentration of 5 uM. Put shortly:
as §1

T1 sequence (P61169 whole entry): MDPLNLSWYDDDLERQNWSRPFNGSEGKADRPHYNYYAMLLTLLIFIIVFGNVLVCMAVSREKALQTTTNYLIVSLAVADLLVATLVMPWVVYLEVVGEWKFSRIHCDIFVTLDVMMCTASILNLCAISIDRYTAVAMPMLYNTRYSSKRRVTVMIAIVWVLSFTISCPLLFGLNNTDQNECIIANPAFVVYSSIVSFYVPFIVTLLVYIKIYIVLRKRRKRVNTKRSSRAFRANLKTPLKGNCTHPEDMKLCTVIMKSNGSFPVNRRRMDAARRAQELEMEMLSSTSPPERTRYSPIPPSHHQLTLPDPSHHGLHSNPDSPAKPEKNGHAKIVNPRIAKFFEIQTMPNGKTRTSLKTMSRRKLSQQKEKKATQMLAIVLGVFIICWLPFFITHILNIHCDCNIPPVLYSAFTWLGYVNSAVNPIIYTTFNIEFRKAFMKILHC
T3 sequence (P18901 whole entry): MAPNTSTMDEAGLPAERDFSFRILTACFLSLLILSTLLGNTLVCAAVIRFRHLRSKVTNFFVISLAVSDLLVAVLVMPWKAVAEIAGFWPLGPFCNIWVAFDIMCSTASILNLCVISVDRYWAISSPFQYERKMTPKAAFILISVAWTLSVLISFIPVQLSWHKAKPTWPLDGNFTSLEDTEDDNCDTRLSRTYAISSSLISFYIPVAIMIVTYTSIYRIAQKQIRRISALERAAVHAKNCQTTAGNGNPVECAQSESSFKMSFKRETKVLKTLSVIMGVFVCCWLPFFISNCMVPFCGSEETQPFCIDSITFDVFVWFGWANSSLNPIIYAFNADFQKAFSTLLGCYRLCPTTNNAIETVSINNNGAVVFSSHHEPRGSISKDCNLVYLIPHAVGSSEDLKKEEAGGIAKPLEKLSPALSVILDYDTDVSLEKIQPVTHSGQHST

Turning to `C#CCN1CCC[C@@H]2c3ccccc3CC[C@H]21`, the figures for the half-maximal inhibitory concentration (IC50) result in experiment [1], in experiment [2] and in experiment [3] were “Not Active”, 160 nM and “Not Active”, respectively.
As for `Oc1cccc2c1CC1CCCN(C/C=C/I)C1C2` (stereo not given), the IC50 in experiment [4] was 54 nM; in experiment [5] it was 120 nM; in experiment [6] it was 490 nM; in experiment [2] it was 0.5 nM.
With `C#CCN1CCCC2Cc3c(cccc3OC)CC21` (stereo not given), the IC50 is 1850 nM in experiment [4], “Not Active” in experiment [1], 197 nM in experiment [2] and “Not Active” in experiment [3].
`COc1cccc2c1CC1CCCNC1C2` (stereo not given): the IC50 in experiment [4] was 2200 nM; in experiment [1] it was “Not Active”; in experiment [2], 67.5 nM; in experiment [3] it was “Not Active”.
As to `Oc1cccc2c1CC[C@@H]1[C@@H]2CCCN1C/C=C/I`, the IC50 is 225 nM in experiment [4], 1130 nM in experiment [5], “Not Active” in experiment [1] and 47 nM in experiment [7].
In the case of `c1ccc2c(c1)CC1CCCNC1C2` (stereo not given), the concentration for half-maximal inhibition (IC50) result in experiment [1] is on record as “Not Active”; in experiment [7], 130 nM; in experiment [8], “Not Active”.
As to `C#CCN1CCCC2Cc3ccccc3CC21` (stereo not given), the 50% inhibitory concentration (IC50) in experiment [4] was 1300 nM; in experiment [1] it was “Not Active”; in experiment [2], 142 nM; in experiment [8], “Not Active”.
On to `C#CCN1CCCC2Cc3c(O)cccc3CC21` (stereo not given), for which the 50% inhibitory concentration (IC50) in experiment [4] worked out at 209 nM; in experiment [5] it was 700 nM; in experiment [6] it was 5110 nM; in experiment [2] it was 251 nM.
`I/C=C/CN1CCCC2Cc3ccccc3CC21` (stereo not given): the half-maximal inhibitory concentration (IC50) in experiment [4] was 274 nM; in experiment [5] it was 220 nM; in experiment [1], “Not Active”; in experiment [2] it was 33 nM.
Consider `c1ccc2c(c1)CC[C@H]1NCCC[C@H]21`, for which the half-maximal inhibitory concentration (IC50) entry in experiment [1] is listed as “Not Active”; in experiment [2], 154 nM; in experiment [3] it was “Not Active”.
Turning to `COc1cccc2c1CC[C@H]1NCCC[C@H]21`, the IC50 entry in experiment [1] is reported as “Not Active”; in experiment [7] it was 55 nM; in experiment [3], “Not Active”.
In the case of `C#CCN1CCC[C@@H]2c3cccc(O)c3CC[C@H]21`, the IC50 entry is on record as “Not Active” in experiment [1], 49 nM in experiment [7] and “Not Active” in experiment [8].
The compound `NC1CCc2cc(O)c(O)cc2C1` (stereo not given) came in with an IC50 in experiment [6] of 700 nM.
In the case of `I/C=C/CN1CCC[C@@H]2c3ccccc3CC[C@H]21`, the 50% inhibitory concentration (IC50) in experiment [4] is 253 nM; in experiment [5] it was 1900 nM; in experiment [1], “Not Active”; in experiment [7], 128 nM.
With `COc1cccc2c1CC1CCCN(C/C=C/I)C1C2` (stereo not given), the concentration for half-maximal inhibition (IC50) in experiment [4] is 43 nM; in experiment [5], 80 nM; in experiment [1], “Not Active”; in experiment [2], 226 nM.
In the case of `C#CCN1CCC[C@@H]2c3cccc(OC)c3CC[C@H]21`, the concentration for half-maximal inhibition (IC50) is recorded as 497 nM in experiment [4], “Not Active” in experiment [1], 196 nM in experiment [7] and “Not Active” in experiment [3].
As to `COc1cccc2c1CC[C@@H]1[C@@H]2CCCN1C/C=C/I`, the concentration for half-maximal inhibition (IC50) is 508 nM in experiment [4], 270 nM in experiment [5], “Not Active” in experiment [1] and 18 nM in experiment [7].
